Test results as given in ChEMBL document CHEMBL4373689, “Ferulic Acid Esters and Withanolides: In Search of Withania somnifera GABAA Receptor Modulators” (J Nat Prod, 2019).
Activity calls are given as the source filed them. The calls are words filed in the database; no cut-off is given here.

Columns and labels:
[1] = target: T1, GABA-A receptor; anion channel (Rattus norvegicus) (UniProt O09028+P15431+P18506+P18508+P19969+P20236+P23574+P23576+P28471+P28473+P30191+P62813+P63079+P63138+Q91ZM7+Q9ES14); experiment: Activation of GABAA receptor in Sprague-Dawley rat dentate gyrus hippocampal granule neurons assessed as holding current at 10 uM by whole-cell patch-clamp method; format: protein-complex assay
Outline: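 Rat dentate gyrus granule cells. Holding current was monitored with no electrical stimulation, before and after perfusion of 10 μM compound, to test for direct GABAAR activation.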

[2] = target: T1, GABA-A receptor; anion channel (Rattus norvegicus); experiment: Modulation of GABAA receptor in electrically stimulated Sprague-Dawley rat dentate gyrus hippocampal granule neurons assessed as decrease in GABA induced IPSC amplitude at 10 uM at holding potential of -65 mV by whole-cell patch-clamp method relative to control; format: protein-complex assay
Outline: (§1)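 Rat dentate gyrus granule cells gave evoked IPSCs. Stimulus intensity was set at the start of each recording to give about 30% of maximal amplitude, and bicuculline (20 μM) suppression confirmed GABAAR mediation. IPSCs were recorded before and after perfusion of 10 μM compound, and results are given as percent change from baseline (means ± SEM, n = cells).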

[3] = target: T1, GABA-A receptor; anion channel (Rattus norvegicus); experiment: Modulation of GABAA receptor in electrically stimulated Sprague-Dawley rat dentate gyrus hippocampal granule neurons assessed as GABA induced IPSC amplitude at 10 uM at holding potential of -65 mV by whole-cell patch-clamp method; format: protein-complex assay; outline: as §1
[4] = target: GABA-A receptor; anion channel; experiment: Modulation of GABAA receptor in electrically stimulated Sprague-Dawley rat dentate gyrus hippocampal granule neurons assessed as potentiation of GABA induced IPSC amplitude at holding potential of -65 mV by whole-cell patch-clamp method; format: protein-complex assay
[5] = target: T1, GABA-A receptor; anion channel (Rattus norvegicus); experiment: Modulation of GABAA receptor in electrically stimulated Sprague-Dawley rat dentate gyrus hippocampal granule neurons assessed as maximal potentiation of GABA induced IPSC amplitude at 100 uM at holding potential of -65 mV by whole-cell patch-clamp method relative to control; format: protein-complex assay
[6] = target: T1, GABA-A receptor; anion channel (Rattus norvegicus); experiment: Modulation of GABAA receptor in electrically stimulated Sprague-Dawley rat dentate gyrus hippocampal granule neurons assessed as increase in GABA induced IPSC amplitude at 10 uM at holding potential of -65 mV by whole-cell patch-clamp method relative to control; format: protein-complex assay; outline: as §1
[7] = target: T1, GABA-A receptor; anion channel (Rattus norvegicus); conditions: Sprague-Dawley, 20 uM

| Compound | Activity [1] | inhibition [2] | Activity [3] | other results |
| --- | --- | --- | --- | --- |
| CCCCCCCCCCCCCCCCCCOC(=O)/C=C/c1ccc(O)c(OC)c1 | inactive | 35.8% |  |  |
| CC1=C(C)C(=O)O[C@@H]([C@@](C)(O)[C@H]2CC[C@H]3[C@@H]4[C@@H]5O[C@@H]5[C@@]5(O)CC=CC(=O)[C@]5(C)[C@H]4CC[C@]23C)C1 | inactive | 20.8% |  |  |
| CC1=C(CO)C(=O)O[C@@H]([C@@H](C)[C@H]2CC[C@H]3[C@@H]4C[C@H]5O[C@]56[C@@H](O)C=CC(=O)[C@]6(C)[C@H]4CC[C@]23C)C1 | inactive |  | inactive |  |
| CCCCCCCCCCCCCCCCCCCCCOC(=O)/C=C/c1ccc(O)c(OC)c1 | inactive |  |  | EC50 [4]: 7.9 µM; Activity [5]: 74%; Activity [6]: 48.2% |
| CCCCCCCCCCCCCCCCCCCOC(=O)/C=C/c1ccc(O)c(OC)c1 | inactive | 36.5% |  |  |
| CN1CCc2cc3c(cc2[C@H]1[C@@H]1OC(=O)c2c1ccc1c2OCO1)OCO3 |  |  |  | inhibition [7]: Active |
| CC1=C(C)C(=O)O[C@@H]([C@H](C)[C@H]2CC[C@H]3[C@@H]4[C@@H]5O[C@@H]5[C@@]5(O)CC=CC(=O)[C@]5(C)[C@H]4CC[C@]23C)C1 | inactive |  |  | Activity [6]: 29.4% |
| CC1=C(C)C(=O)O[C@@H]([C@](C)(O)[C@H]2CC[C@H]3[C@@H]4C=CC5=CC=CC(=O)[C@]5(C)[C@H]4CC[C@]23C)C1 | inactive | 28.6% |  |  |
| COc1cc(/C=C/C(=O)OCCCCCOC(=O)/C=C/c2ccc(O)c(OC)c2)ccc1O | inactive |  | inactive |  |
| CC1=C(CO)C(=O)O[C@@H]([C@H](C)[C@H]2CC[C@H]3[C@@H]4C=CC5=CC=CC(=O)[C@]5(C)[C@H]4CC[C@]23C)C1 | inactive |  | inactive |  |
